Results on 3 compounds are retold here after article PMC5497724 (Cancer Science, 2017).

The structures appear in SMILES notation.

The conditions of data set [1]: SCID mice, 4.4 mg/kg i.v.; 40% ethanol, 5% PEG 400, 55% normal saline; cited from earlier work.
The conditions of data set [2]: rats, given orally; cited from earlier work.
Data set [3] deals with HT1080 cells. In words: Western blot analysis of PI3K pathway and histone acetylation. The format is cell-based, human. To be noted: 3 h. An outline of the steps:
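HT1080 cells in RPMI-1640 with 10% FBS were handled as in the proliferation assay: 8 × 10³ cells seeded, 24 h at 37°C. Cells were treated 3 h with test compound (in DMSO) at various concentrations. Reference treatments were 2.5 μM SAHA, 1 μM GDC-0941 or both. Western blots probed phospho-AKT (Ser473, Thr308), AKT, phospho-S6, S6, acetyl-histone H3 and β-actin.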

In the case of `C/C=C1\NC(=O)[C@H]2CSSCC/C=C/[C@H](CC(=O)N[C@H](C(C)C)C(=O)N2)OC(=O)[C@H](C(C)C)NC1=O` [FK228, Romidepsin], in data set [1], the AUC was 1123 ng·h/mL. In addition, in data set [2], the “drug levels after oral dosing vs i.v.” value was “lower and more erratic drug levels than i.v. treatment”.

For the compound `CS(=O)(=O)N1CCN(Cc2cc3nc(-c4cccc5[nH]ncc45)nc(N4CCOCC4)c3s2)CC1` [GDC0941], the “phosphorylation of AKT and S6 (Western blot)” value in data set [3] was “inhibited the phosphorylation of AKT and S6 ribosomal protein”.

In the case of `O=C(CCCCCCC(=O)Nc1ccccc1)NO` [SAHA, Suberoylanilidehydroxamic acid], the “acetylation of histone H3 (Western blot)” value in data set [3] is “promoted acetylation of histone H3”.
